In the library only some 1.4% were active in any assay of this set; here they are far more common.
MT1-MMP act inh = blockers of MT1-MMP proenzyme processing, primary screen, HT1080 RFP-PRO-GFP cells, GFP/RFP fluorescence. GFP/RFP ratio fluorescence, overnight; percent of plate control window, DMSO zero. Matrix metalloproteinase-14 (Homo sapiens), P50281. actives 0.061% (n = 360,000). GFP/RFP ratio change, % at 20 µM;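 active = GFP/RFP ratio change of at least 30% with cell ATP level not reduced by more than half and red fluorescence within 50% of control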
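Assay system – RFP-PRO-GFP reporter HT1080 cells · Compound dosing – single dose of 20 µM compound, 1% DMSO final · Incubation – overnight compound exposure at 37 °C · Measure – GFP/RFP fluorescence ratio · Benchmarks – DMSO wells and RFP-L50D-GFP cells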
Cardio protect = cardioprotection against H2O2-induced cell death, primary screen, uHTS, H9c2 cells, ATPLite luminescence; AID 588492, 2011; protection from H2O2 cell death, % at 20 µM; H9c2 cardiomyocytes, H2O2 injury protection, 2 h; actives 0.63% (n = 360,000);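 active = compounds giving at least 50% protection of heart cells from peroxide-induced death in the single-dose screen, raw or plate-pattern-corrected value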;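 also: 0% = DMSO wells with peroxide and 100% = DMSO wells without peroxide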
TAG inh = inhibitors of triacylglycerol accumulation, primary screen, cell-based, uHTS, fluorescence, H9c2; inhibition, % at 12.5 µM; H9c2 cells, Nile Red lipid (TAG) fluorescence; cells loaded with 200 µM oleic acid; actives 0.66% (n = 230,000);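 active = pattern-corrected inhibition of lipid staining of at least 50% with the nuclear-stain viability signal not falling by more than 50%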;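 also: 0% = DMSO wells and 100% = triacsin C control wells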
DAGLB inhibitor = DAGLB lipase inhibitors, primary screen, biochemical, fluorescence, HTS; Diacylglycerol lipase-beta (Homo sapiens), Q8NCG7; actives 0.059% (n = 340,000); AID 504411, 2011; inhibition, % at 5.17 µM; HEK293T DAGLB membrane lysate, EnzChek fluorogenic substrate; in the data active = inhibition above about 34%;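 also: 0% = enzyme with vehicle and 100% = wells lacking enzyme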
Target sequence (Q8NCG7 whole entry, looked up): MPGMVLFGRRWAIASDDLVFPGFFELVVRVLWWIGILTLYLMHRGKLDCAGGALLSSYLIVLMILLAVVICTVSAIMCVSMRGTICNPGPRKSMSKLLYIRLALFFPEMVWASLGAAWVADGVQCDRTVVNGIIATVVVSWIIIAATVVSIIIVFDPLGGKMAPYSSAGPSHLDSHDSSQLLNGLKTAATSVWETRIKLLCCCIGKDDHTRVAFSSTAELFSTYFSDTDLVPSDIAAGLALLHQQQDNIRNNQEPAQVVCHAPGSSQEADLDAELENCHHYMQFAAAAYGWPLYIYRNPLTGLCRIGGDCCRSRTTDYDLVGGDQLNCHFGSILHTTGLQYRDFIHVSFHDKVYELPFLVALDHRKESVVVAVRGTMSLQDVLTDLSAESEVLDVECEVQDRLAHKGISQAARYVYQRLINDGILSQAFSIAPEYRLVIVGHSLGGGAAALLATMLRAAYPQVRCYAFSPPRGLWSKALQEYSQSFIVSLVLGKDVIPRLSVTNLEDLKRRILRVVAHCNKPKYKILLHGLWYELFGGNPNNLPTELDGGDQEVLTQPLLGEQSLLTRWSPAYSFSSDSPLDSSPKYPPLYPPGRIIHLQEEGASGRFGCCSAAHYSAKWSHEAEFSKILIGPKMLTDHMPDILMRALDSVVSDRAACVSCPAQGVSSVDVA
Tn7 DDE FP = inhibitors of Tn7 peptide binding to fibrin DD(E), primary screen, biochemical, fluorescence polarization, human fibrin, Tn7 probe; Fibrinogen beta chain (Homo sapiens), P02675; FP displacement of FITC-Tn7 peptide from fibrin DD(E); 0% = median of compound wells per plate; inhibition, % at 8.3 µM; actives 0.13% (n = 370,000);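 active = inhibition above the mean of compounds falling within the control limits plus 3 SD of them, cut at about 14% in these data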;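 also: 0% = plate median of compound wells and 100% = 10 µM Aha-Tn7 peptide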
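Assay system: Human fibrin DD(E) protein | Medium: Tris buffer with calcium and detergent, pH 7.8 | Reagent: 0.1 µM fluorescent Tn7 | Compound dosing: Single point at 8.3 µM | Times: 10 min preincubation, 3 h with tracer, room temperature | Detection: Fluorescence polarization of the labelled Tn7 tracer | Controls: Aha-Tn7 high control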
DDE Tn6 FP inh = inhibitors of Tn6 peptide binding to fibrin DD(E), primary screen, biochemical, fluorescence polarization, human fibrin, Tn6 probe; Fibrin DD(E) TRITC-Tn6 fluorescence polarization displacement; inhibition, % at 8.3 µM; actives 0.21% (n = 370,000);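 active = inhibition above a per-campaign cutoff: mean of compounds within control limits plus 3 SD, cut at about 15% in these data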;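 also: 0% = median of all compound wells on the plate and 100% = blocking peptide control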
Tn6 DDE ctr = counter-screen for inhibitors of Tn6 peptide binding to fibrin DD(E) | shares compounds with DDE Tn6 FP inh | TRITC-Tn6 fluorescence polarization displacement; 0% = median of compound wells, not DMSO | inhibition, % at 8.3 µM | actives 2% (n = 680) | AID 720621;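 active = inhibition above the mean of test compounds lying between the control limits plus 3 SD of those, cut at about 14% in these data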;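 also: 0% = median of compound wells and 100% = wells with Aha-Tn7 blocking peptide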
Tn6 DDE conf = inhibitors of Tn6 peptide binding to fibrin DD(E), confirmation, biochemical, fluorescence polarization, human fibrin, Tn6 probe; AID 720631, 2013; shares compounds with DDE Tn6 FP inh; actives 10% (n = 680); inhibition, % at 8.3 µM; FP displacement of TRITC-Tn6 peptide from DD(E); 0% = per-plate median of test wells;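 active = inhibition above the mean of compounds lying within the control limits plus 3 SD, cut at about 16% in these data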;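 also: 100% = high control wells holding a competing inhibitor peptide at 10 µM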
The depositor's hits bear a star.

`CN(C)c1cccc(O)c1` gave MT1-MMP act inh 5.8, Cardio protect 2.9, DAGLB inhibitor -1.3, Tn7 DDE FP -3.7, DDE Tn6 FP inh 34.0*, Tn6 DDE ctr 0.1 and Tn6 DDE conf 3.0.
`COc1ccc(C(=O)N/C=C/n2cnc3cc(C(F)(F)F)ccc32)cc1` gave MT1-MMP act inh -1.2, Cardio protect -1.7, TAG inh 0.8, DAGLB inhibitor -2.2, Tn7 DDE FP 10.8, DDE Tn6 FP inh 15.5*, Tn6 DDE ctr 3.4 and Tn6 DDE conf -0.1.
`CCCCN(C)CCCNC(=O)CCn1nc(-c2ccccc2)ccc1=O` gave MT1-MMP act inh 0.2, Cardio protect 3.5, DAGLB inhibitor -0.9, Tn7 DDE FP 8.0, DDE Tn6 FP inh 16.3*, Tn6 DDE ctr -0.3 and Tn6 DDE conf 2.0.
For CC(COc1ccccc1C#N)CN1CCC(C(O)(c2ccccc2)c2ccccc2)CC1 (centres undefined) the results were Tn7 DDE FP 7.8, DDE Tn6 FP inh 16.0*, Tn6 DDE ctr 1.4 and Tn6 DDE conf 2.4.
CCn1c(CSc2nnc(-c3ccncc3)n2CCOC)nc2cc(C(=O)O)ccc21 was read as MT1-MMP act inh 22.2, Cardio protect 6.9, TAG inh 2.3, DAGLB inhibitor 1.2, Tn7 DDE FP 1.9, DDE Tn6 FP inh 19.1*, Tn6 DDE ctr -2.1 and Tn6 DDE conf 46.7*.
Screening CC(=O)c1cccc(OCc2cc(C(=O)N3C[C@H]4CC[C@H]3C4)no2)c1 returned MT1-MMP act inh 2.2, Cardio protect -4.3, DAGLB inhibitor -3.0, Tn7 DDE FP -9.2 and DDE Tn6 FP inh -0.7.
For O=C(N/N=C/c1cccnc1)C(=O)N1CCCCCC1 the results were MT1-MMP act inh 2.0, Cardio protect 0.7, TAG inh 6.9, DAGLB inhibitor -6.9, Tn7 DDE FP 6.8, DDE Tn6 FP inh 15.2*, Tn6 DDE ctr -2.5 and Tn6 DDE conf -4.5.
`C[C@H]1[C@@H](NC(=O)c2ccc(C(F)(F)F)cc2)CC[C@@]23CCCN2C(=O)CCC[C@@H]13` gave Tn7 DDE FP -3.8 and DDE Tn6 FP inh 4.1.
`Cc1cc2ncn(S(=O)(=O)N3CCOCC3)c2cc1C` gave MT1-MMP act inh 3.4, Cardio protect -5.8, DAGLB inhibitor 0.9, Tn7 DDE FP -1.6 and DDE Tn6 FP inh 5.4.
`CCCC1CCC2(CCC(=O)N2CCC#N)CC1` (centres undefined) gave Tn7 DDE FP -1.2 and DDE Tn6 FP inh 1.8.
O=C(Nc1nccs1)c1ccc(-c2ccc(F)c(Cl)c2)o1 was read as MT1-MMP act inh 4.4, Cardio protect 0.8, TAG inh 24.6, DAGLB inhibitor -6.5, Tn7 DDE FP 4.3, DDE Tn6 FP inh 27.3*, Tn6 DDE ctr 1.8 and Tn6 DDE conf 16.0*.
COC(=O)[C@@]12CCCCC3=C1N(CCC3)C(=O)[C@H]2CC(=O)N1CCOCC1 was read as Tn7 DDE FP 0.7 and DDE Tn6 FP inh -1.7.
Screening COc1ccc(C(C(=O)NCc2ccccc2)N(Cc2ccco2)C(=O)c2cnccn2)cc1 (centres undefined) returned MT1-MMP act inh -4.9, Cardio protect 15.2, TAG inh -6.3, DAGLB inhibitor 2.8, Tn7 DDE FP 0.6 and DDE Tn6 FP inh 5.0.
Screening N#C/C(=C/C1=C(N2CCOCC2)C(=C/c2ccc(Cl)cc2Cl)/CC1)C(=O)Nc1ccccc1F returned MT1-MMP act inh 17.5, Cardio protect -1.2, TAG inh 18.8, DAGLB inhibitor 0.9, Tn7 DDE FP 3.6, DDE Tn6 FP inh 156.4*, Tn6 DDE ctr 0.0 and Tn6 DDE conf 11.3.
`O=C1OCC2=Nc3cccc4cccc(c34)N12` gave Tn7 DDE FP -3.2 and DDE Tn6 FP inh 9.7.
CCCNC(=O)Nc1ccsc1C(=O)OC was read as MT1-MMP act inh 0.7, Cardio protect 3.8, DAGLB inhibitor -2.2, Tn7 DDE FP 4.7, DDE Tn6 FP inh 15.3*, Tn6 DDE ctr 3.6 and Tn6 DDE conf 1.8.
Screening COc1cccc(NC(=O)CSc2nnc(Cc3ccc(C)cc3)c(=O)n2N)c1 returned MT1-MMP act inh 3.9, Cardio protect 4.2, TAG inh 40.6, DAGLB inhibitor -1.7, Tn7 DDE FP -4.3 and DDE Tn6 FP inh 7.2.
Screening C[C@@H]1CN([C@H](C)CO)C(=O)c2cc(NC(=O)Nc3cccc4ccccc34)ccc2O[C@H]1CN(C)Cc1ccc(C(F)(F)F)cc1 returned MT1-MMP act inh 2.0, Cardio protect 1.2, TAG inh 9.6, DAGLB inhibitor 0.9, Tn7 DDE FP 5.2 and DDE Tn6 FP inh 1.9.
`CCN(CC)c1ccc(/C=C/c2cc(-c3ccccc3)c3ccccc3n2)cc1` gave MT1-MMP act inh -69.3, Cardio protect -16.9, DAGLB inhibitor -154.9, Tn7 DDE FP 0.4, DDE Tn6 FP inh 17.2*, Tn6 DDE ctr -11.3 and Tn6 DDE conf -8.2.
For CN1C(=O)[C@H]2[C@@H](c3ccc(C(F)(F)F)cc3)N[C@]3(CCCN(CC4CCCCC4)C3=O)[C@H]2C1=O the results were MT1-MMP act inh 2.4, Cardio protect -14.4, TAG inh 9.7, DAGLB inhibitor -3.0, Tn7 DDE FP 0.6, DDE Tn6 FP inh 15.9*, Tn6 DDE ctr 4.4 and Tn6 DDE conf 2.8.
`O=C(O)CCCNc1cc(N2CCN(C(=O)c3ccco3)CC2)c2noc3c2c1C(=O)c1ccccc1-3` gave MT1-MMP act inh -21.7, Cardio protect -6.0, DAGLB inhibitor 3.4, Tn7 DDE FP -0.5, DDE Tn6 FP inh 32.3*, Tn6 DDE ctr -8.5 and Tn6 DDE conf 58.2*.
For O=C1C(=O)N(Cc2ccc(-c3ccc(F)nc3)cc2)c2ccc(OC(F)(F)F)cc21 the results were Tn7 DDE FP -0.1 and DDE Tn6 FP inh -10.5.
